# JMJD2C inh: inhibitors of human GASC-1 (JMJD2C) demethylase; actives 0.069% (n = 330,000); inhibition, % at 2.35 µM; GST-JMJD2C(1-420) H3K9me3 demethylation, DELFIA europium; Q9H3R0;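 active = more than half of a compound's replicate wells show inhibition beyond 50%, single wells judged on their own value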;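 also: signal counts dimethyl H3K9 product captured on neutravidin plate; 0% = median of DMSO wells and 100% = 0.3 times that DMSO median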
# DAX1 inh-1: inhibits human nuclear receptor DAX1. P51843. HEK293 Gal4-DAX1 luciferase reporter, luminescence. inhibition, % at 6.75 µM. actives 0.99% (n = 340,000). AID 504766;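 active = inhibition above the mean over all tested compounds plus 3 SD, cut at about 4.2% in these data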;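 also: 0% = DAX1-transfected cells with DMSO and 100% = empty-vector control cells with DMSO; inhibition shows as a rise in luminescence from relieved DAX1 repression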
# DAX1 inh-2: DAX1 (NR0B1) inhibition, primary screen | inhibition, % at 6.8 µM | AID 652010 | actives 1.1% (n = 370,000) | HEK293T StAR-luciferase reporter, SF-1/DAX-1 repression relief;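 active = inhibition above the mean over all tested compounds plus 3 SD, cut at about 3.6% in these data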;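 also: 0% = DAX-1 cells with DMSO and 100% = cells lacking DAX-1 with DMSO; higher inhibition means more luminescence from relief of DAX-1 repression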
# SMARCA2 activ: SMARCA2 function activation, primary screen; actives 1% (n = 370,000); MG213 cells, MMTV-luciferase reporter, dexamethasone, overnight; activation, % at 9.1 µM; in the data active = activation above about 7.8%;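 also: 0% = vehicle wells and 100% = reference activator wells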
# NR2E3 ag-1: agonists of human NR2E3 nuclear receptor | inhibition of corepressor binding, % at 3.98 µM | actives 0.35% (n = 360,000) | CHO-S Gal4-NCOR/VP16-NR2E3 two-hybrid, luciferase | Q9Y5X4;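 active = inhibition above the mean of all tested compounds plus 3 SD, cut at about 70% in these data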;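 also: 0% = DMSO with NR2E3 transfected cells and 100% = cells lacking NR2E3 construct; higher means lower luciferase signal from less NR2E3 corepressor binding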
# Target sequence (Q9Y5X4 whole entry, looked up, the tested form may be a part): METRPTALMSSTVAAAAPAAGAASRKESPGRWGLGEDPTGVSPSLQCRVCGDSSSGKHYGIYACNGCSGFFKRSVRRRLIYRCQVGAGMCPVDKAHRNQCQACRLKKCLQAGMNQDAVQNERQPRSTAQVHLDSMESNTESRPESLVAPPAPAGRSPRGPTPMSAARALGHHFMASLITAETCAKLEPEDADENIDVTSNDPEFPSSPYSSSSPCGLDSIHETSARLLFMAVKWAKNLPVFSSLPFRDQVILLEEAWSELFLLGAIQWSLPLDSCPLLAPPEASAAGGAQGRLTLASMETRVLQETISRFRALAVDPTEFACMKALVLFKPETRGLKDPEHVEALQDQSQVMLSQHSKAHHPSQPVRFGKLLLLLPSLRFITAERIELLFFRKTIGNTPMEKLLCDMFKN
# NR2E3 ag-2: agonists of human nuclear receptor NR2E3. actives 0.12% (n = 320,000). inhibition of corepressor binding, % at 4.78 µM. GST-NR2E3/biotin-RetCOR TR-FRET, 1536-well. Q9Y5X4. AID 2300;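 active = percent inhibition above the cutoff of mean plus 3 SD of all tested compounds, set per screening campaign, cut at about 20% in these data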;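 also: 0% = DMSO wells and 100% = biotin wells as full block of FRET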
#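 Material – GST-tagged NR2E3 plus biotinylated RetCOR corepressor · Quantity – NR2E3 fusion 1.35 nM · Times – 5 h incubation at 4 °C · Medium – pH 7.5 Tris-based buffer · Technique – TR-FRET, Eu(K)-anti-GST donor, streptavidin-D2 acceptor, ex 340, em 617/671 nm · Benchmarks – high control biotin, low control 0.6% DMSO · Format – 1536-well plates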
# DAX1 conf: confirmation of human DAX1 (NR0B1) inhibitors | shares compounds with DAX1 inh-2 | HEK293T StAR-promoter luciferase reporter, SF-1/DAX-1 repression | inhibition, % at 6.8 µM | actives 87% (n = 2,400);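 active = inhibition above the average of every tested compound plus 3 SD, cut at about 3.8% in these data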;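 also: 0% = DAX-1 cells with DMSO and 100% = no DAX-1 control cells with DMSO; active compounds raise luminescence by relieving repression of the StAR reporter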
# SF1 mutant ctr: nonselective inhibitor or artifact in SF-1 mutant DAX1 counter-screen; inhibition, % at 6.8 µM; actives 78% (n = 2,400); HEK293 StAR-luciferase, SF-1 AF2 mutant, luminescence; shares compounds with DAX1 inh-2;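 active = inhibition above the mean of all tested compounds plus 3 SD, cut at about 3% in these data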;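 also: 0% = DAX-1 transfected cells with DMSO and 100% = cells without DAX-1 with DMSO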
# Active calls of the source: *; / = no result given. Rows were chosen to be rich in hits. Some 3.2% of all compounds tested hit in one or more screens of this group.
SMILES,JMJD2C inh,DAX1 inh-1,DAX1 inh-2,SMARCA2 activ,NR2E3 ag-1,NR2E3 ag-2,DAX1 conf,SF1 mutant ctr
C=C(C)C(=O)Nc1ccc2nn(-c3ccccc3O)nc2c1,/,2,7.9*,1,-255,/,13*,7.7*
O=C(/C=C/Nc1ccc(F)cc1F)c1cccs1,-10,-3,6.1*,7,-133,1,8.3*,2
CCn1c2ccccc2c2cc(NC(=O)CSc3nnc(-c4ccccc4)n3Cc3ccco3)ccc21,/,/,-1,-3,/,/,/,/
CC(=O)N1CCCN(S(=O)(=O)c2ccc3c(c2)oc(=O)n3C)CC1,/,/,0,-4,/,/,/,/
COCCNC(=O)CS(=O)(=O)Cc1nc(-c2ccc(C)cc2)oc1C,1,0,0,6,13,-2,/,/
CC(=O)c1ccc(N=Nc2ccc(C)cc2)cc1,-29,0,6.6*,4,-100,/,9.5*,3
Cc1ccccc1CN1CCCCC(NC(=O)c2cccc(C(F)(F)F)c2)C1=O (stereo not given),/,/,-1,-1,/,/,/,/
CC(=Nc1ccc(C)cc1)c1sc2ccccc2c1O,-1,3,5.3*,5,-148,1,13*,4.3*
COc1ccc(C2=NN3C(C2)c2ccccc2OC3c2cccs2)cc1 (stereo not given),-18,2,4.5*,3,-160,-3,12*,7.6*
COc1ccc(NC(=O)c2cc3ccccc3oc2=O)cc1,/,1,6.7*,3,-113,/,3,-1
Cc1ccc(NC(=O)COc2ccc3c(c2)CCC3)nc1,1,3,5.1*,3,-19,3,8.4*,3.5*
COC(=O)C1CCN(C(=O)c2ccc3nc(-c4cccc(OC)c4)oc3c2)CC1,-4,-1,4.8*,3,-90,-1,8.3*,5.0*
CCC(=O)NCC[C@@H]1CCc2ccc3c(c21)CCO3,/,/,-2,3,/,/,/,/
O=C(COC(=O)CCN1C(=O)c2ccccc2C1=O)Nc1ccc(S(=O)(=O)N2CCCC2)cc1,-33,1,1,-5,-7,-3,/,/
CCN(CC)CCOC(=O)c1ccc(NC(=O)CCCN2C(=O)/C(=C/c3cccs3)SC2=S)cc1,-8,1,6.2*,3,6,/,8.5*,5.4*
COCCNc1nc(NCc2ccccc2OC)c2sccc2n1,/,/,-2,-3,15,/,/,/
CCN(CC)C(=O)CC[C@@H]1CC[C@]2(CCCN(C(=O)C(C)(C)C)C2)O1,/,/,-1,1,/,/,/,/
Cc1nc(SCC(=O)Nc2cc(Cl)ccc2[N+](=O)[O-])nc(C)c1C,9,1,-1,-1,-17,0,/,/
C/C(=N\NC(=O)c1ccco1)c1ccc(NC(=O)c2cccs2)cc1,4,1,4.7*,4,-101,3,-1,-1
COc1ccc(/C=N/NC(=S)Nc2ccccc2)cc1,-4,1,7.7*,2,16,0,10*,5.8*
Cc1cc(=O)n(-c2ccc(C(=O)O)cc2)[nH]1,-7,-2,0,-1,-24,14,/,/
O=C(c1cc(-c2cccc(O)c2)on1)N1CCOCC1,8,1,8.0*,4,-116,6,13*,7.1*
CCCC[C@@H]1C(=O)N2N=Cc3ccccc3[C@H]2N2N=Cc3ccccc3[C@@H]12,/,/,-1,1,/,/,/,/
Nc1nn(-c2cccc(F)n2)cc1-c1ccc(Cl)cc1,-28,0,5.9*,4,-207,/,13*,5.3*
COc1ccc(/C=N/Nc2nc3ccccc3o2)cc1O,-5,0,5.5*,-1,-115,-4,5.4*,2
SMILES,JMJD2C inh,DAX1 inh-1,DAX1 inh-2,SMARCA2 activ,NR2E3 ag-1,NR2E3 ag-2,DAX1 conf,SF1 mutant ctr
CC1CCN(C(=O)c2cc(-c3ccccc3O)on2)CC1,-18,4,10*,4,-138,-1,12*,9.4*
CCOC(=O)N1CCN(C(=O)C[C@H]2C(=O)N(CCCOC)C3=CCCCC[C@]32C(=O)OC)CC1,/,/,2,-4,/,/,/,/
Cc1cccc(NN=C2c3ccccc3-c3ccccc32)c1,5,1,0,0,-32,4,/,/
O=C(Nc1cccc(Cl)c1)Nc1ccccc1C(=O)O,0,-1,4.7*,0,-115,-2,11*,7.6*
O=C(Nc1ccc2c(c1)OCO2)c1ccc(=O)[nH]n1,4,-1,2,2,-24,-1,/,/
Cc1c(C(=O)OC2CCC(C)CC2)[nH]c2c1C(=O)CCC2 (stereo not given),10,5.8*,7.3*,0,-134,-2,15*,5.9*
CCCCNC(=O)C[C@H]1C[C@@]2(C(=O)OC)C(=C[C@H](C3CCCC3)O[C@@H]2C)N(CCC2=CCCCC2)C1=O,/,/,-1,-5,/,/,/,/
O=C(NC1CCCCN(Cc2cccc(C(F)(F)F)c2)C1=O)c1cccc([N+](=O)[O-])c1 (stereo not given),/,/,-1,-3,/,/,/,/
CCC(=O)Nc1sc(C(=O)Nc2ccccc2F)c(C)c1C(=O)OC,13,0,5.9*,2,-33,0,13*,6.3*
